ChEMBL document CHEMBL4052613, “Structure-activity relationship studies of 1,7-diheteroarylhepta-1,4,6-trien-3-ones with two different terminal rings in prostate epithelial cell models” (Eur J Med Chem, 2017)

How the values were obtained:
PWR-1E = assay: Antiproliferative activity against human PWR-1E cells after 3 days by WST-1 assay; type: cell-based; settings: 72 h
Procedure, shortened: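 PWR-1E non-neoplastic prostate epithelial cells grown in keratinocyte serum-free medium with bovine pituitary extract and recombinant human EGF. WST-1 proliferation read-out after 3 days of exposure.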

PC-3 [1] = assay: Induction of apoptosis in human PC3 cells assessed as viable cells at 5 uM after 16 hrs by F2N12S orange and SYTOX green double staining based flow cytometry (reference value: 95%); type: functional; settings: PC-3, 16 h, read-out: Activity
PC-3 [2] = assay: Induction of apoptosis in human PC3 cells assessed as apoptotic cells at 5 uM after 16 hrs by F2N12S orange and SYTOX green double staining based flow cytometry (reference value: 2 to 3%); type: functional
PC-3 [3] = assay: Induction of apoptosis in human PC3 cells assessed as necrotic cells at 5 uM after 16 hrs by F2N12S orange and SYTOX green double staining based flow cytometry (reference value: 2 to 3%); type: functional
PC-3 [4] = assay: Induction of apoptosis in human PC3 cells assessed as viable cells at 10 uM after 16 hrs by F2N12S orange and SYTOX green double staining based flow cytometry (reference value: 95%); type: functional; settings: PC-3, 16 h, read-out: Activity
PC-3 [5] = assay: Induction of apoptosis in human PC3 cells assessed as apoptotic cells at 10 uM after 16 hrs by F2N12S orange and SYTOX green double staining based flow cytometry (reference value: 2 to 3%); type: functional
PC-3 [6] = assay: Induction of apoptosis in human PC3 cells assessed as necrotic cells at 10 uM after 16 hrs by F2N12S orange and SYTOX green double staining based flow cytometry (reference value: 2 to 3%); type: functional
PC-3 [7] = assay: Induction of apoptosis in human PC3 cells assessed as viable cells at 20 uM after 16 hrs by F2N12S orange and SYTOX green double staining based flow cytometry (reference value: 95%); type: functional; settings: PC-3, 16 h, read-out: Activity
PC-3 [8] = assay: Induction of apoptosis in human PC3 cells assessed as apoptotic cells at 20 uM after 16 hrs by F2N12S orange and SYTOX green double staining based flow cytometry (reference value: 2 to 3%); type: functional
PC-3 [9] = assay: Induction of apoptosis in human PC3 cells assessed as necrotic cells at 20 uM after 16 hrs by F2N12S orange and SYTOX green double staining based flow cytometry (reference value: 2 to 3%); type: functional
PC-3 [10] = assay: Induction of apoptosis in human PC3 cells assessed as viable cells at 30 uM after 16 hrs by F2N12S orange and SYTOX green double staining based flow cytometry (reference value: 95%); type: functional; settings: PC-3, 16 h, read-out: Activity
PC-3 [11] = assay: Induction of apoptosis in human PC3 cells assessed as apoptotic cells at 30 uM after 16 hrs by F2N12S orange and SYTOX green double staining based flow cytometry (reference value: 2 to 3%); type: functional
PC-3 [12] = assay: Induction of apoptosis in human PC3 cells assessed as necrotic cells at 30 uM after 16 hrs by F2N12S orange and SYTOX green double staining based flow cytometry (reference value: 2 to 3%); type: functional
PC-3 [13] = assay: Induction of apoptosis in human PC3 cells assessed as viable cells at 40 uM after 16 hrs by F2N12S orange and SYTOX green double staining based flow cytometry (reference value: 95%); type: functional; settings: PC-3, 16 h, read-out: Activity
PC-3 [14] = assay: Induction of apoptosis in human PC3 cells assessed as apoptotic cells at 40 uM after 16 hrs by F2N12S orange and SYTOX green double staining based flow cytometry (reference value: 2 to 3%); type: functional
PC-3 [15] = assay: Induction of apoptosis in human PC3 cells assessed as necrotic cells at 40 uM after 16 hrs by F2N12S orange and SYTOX green double staining based flow cytometry (reference value: 2 to 3%); type: functional

| SMILES | IC50 (PWR-1E) | viability at 5 µM (PC-3 [1]) | Activity (PC-3 [2]) | Activity (PC-3 [3]) | viability at 10 µM (PC-3 [4]) | Activity (PC-3 [5]) | Activity (PC-3 [6]) | viability at 20 µM (PC-3 [7]) | Activity (PC-3 [8]) | Activity (PC-3 [9]) | viability at 30 µM (PC-3 [10]) | Activity (PC-3 [11]) | Activity (PC-3 [12]) | viability at 40 µM (PC-3 [13]) | Activity (PC-3 [14]) | Activity (PC-3 [15]) |
| --- | --- | --- | --- | --- | --- | --- | --- | --- | --- | --- | --- | --- | --- | --- | --- | --- |
| COc1cc(/C=C/C(=O)CC(=O)/C=C/c2ccc(O)c(OC)c2)ccc1O [CURCUMIN] | 8.14 µM |  |  |  |  |  |  |  |  |  |  |  |  |  |  |  |
| CN[C@@H]1C[C@H]2O[C@@](C)([C@@H]1OC)n1c3ccccc3c3c4c(c5c6ccccc6n2c5c31)C(=O)NC4 [STAUROSPORINE] |  | 87% | 9% | 4% | 84% | 10% | 6% | 68% | 24% | 8% | 46% | 47% | 8% | 31% | 60% | 9% |
